This passage reports inhibition and IC50 results from ChEMBL document CHEMBL4680127, “Rational design and Structure-Activity relationship of coumarin derivatives effective on HIV-1 protease and partially on HIV-1 reverse transcriptase” (Eur J Med Chem, 2020).

Experiment [1] relates to Human immunodeficiency virus 1. The experiment can be described thus: Antiviral activity against wild type HIV1 assessed as inhibitory effect on virus producing cells at 10 uM by cell based inhibition assay. It counts as functional. The procedure, abridged: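 Late-stage single-round assay: compound at 10 μM was added to the medium of virus-producing cells 5 h after transfection and incubated 48 h. Pseudotyped virus from the supernatant then infected SupT1 cells for 48 h. Luciferase in the newly infected cells gave percent inhibition. Quadruplicate.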

The target in experiment [2] is Human immunodeficiency virus type 1 protease (Human immunodeficiency virus 1, UniProt Q72874). In words: Inhibition of recombinant HIV1 protease measured assessed as hydrolysis of fluorogenic substrate by FRET assay. Put shortly:
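Wild-type HIV-1 protease activity was read by FRET. Each assay was run in triplicate. IC50 values are means (±1 standard deviation) from three independent experiments.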

The target in experiment [3] is T1, Human immunodeficiency virus type 1 reverse transcriptase (Human immunodeficiency virus 1, UniProt Q72547). The experiment can be described thus: Inhibition of HIV-1BH10 reverse transcriptase expressed in Escherichia coli assessed as polymerization by one-step real time RT-PCR assay. On the technique in general: Quantitative PCR measures a nucleic acid by following its amplification.

The subject of experiment [4] is Human immunodeficiency virus 1. The experiment can be described thus: Antiviral activity against wild type HIV1 assessed as inhibitory effect on virus infected cells at 10 uM by cell based inhibition assay. The format is functional. Put shortly:
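Single-round assay of the early stage: SupT1 cells were first infected with pseudotyped HIV-1, then exposed to compound at 10 μM for 48 h. Luciferase activity was measured and expressed as percent inhibition.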

Experiment [5] addresses T1, Human immunodeficiency virus type 1 reverse transcriptase. The experiment can be described thus: Inhibition of HIV-1 NL4-3 reverse transcriptase expressed in Escherichia coli assessed as polymerization by one-step real-time RT-PCR assay.
In experiment [6] the test system is Human immunodeficiency virus 1. In words: Antiviral activity against wild type HIV1 infected in human SupT1 cells assessed as inhibitory effect at 100 nM by cell based inhibition assay. The format is functional. As to conditions: Human immunodeficiency virus 1, SUP-T1. The procedure, abridged:
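1×10^6 SupT1 cells were infected with HIV-1 NL4-3 by spin infection, with 10 µg/mL polybrene and test agent at 100 nM present during infection. Activity is expressed as percent inhibition of viral growth.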

Some results are limits rather than exact numbers.

As a reminder, the inhibition is the relative decrease from the control value, in per cent. `CC(C)CN(C[C@@H](O)[C@H](Cc1ccccc1)NC(=O)O[C@H]1CO[C@H]2OCC[C@H]21)S(=O)(=O)c1ccc(N)cc1`: the inhibition at 10 µM in experiment [1] is 30.8%.
For orientation: IC50 means the concentration needed to halve the response being measured. Take `COc1ccc(S(=O)(=O)N(CC(C)C)C[C@@H](O)[C@H](Cc2ccccc2)NCc2cc(=O)oc3cc(O)ccc23)cc1`: the IC50 in experiment [2] worked out at 0.053 µM. In experiment [1], the inhibition at 10 µM is 88.8%.
For the compound `COc1ccc(S(=O)(=O)N(CC(C)C)C[C@@H](O)[C@H](Cc2ccccc2)NC(=O)Oc2c3occc3cc3ccc(=O)oc23)cc1`, the results for the IC50 in experiment [2] and in experiment [3] were 0.12 µM and above 1000 µM, respectively.
Regarding `COc1ccc(S(=O)(=O)N(CC(C)C)C[C@@H](O)[C@H](Cc2ccccc2)NC(=O)c2cc3ccc(OC)cc3oc2=O)cc1`, the IC50 in experiment [2] came out at 0.0467 µM; in experiment [5], 370 µM. In experiment [4], the inhibition at 10 µM was determined as 8.28%.
For `CC(C)CN(C[C@@H](O)[C@H](Cc1ccccc1)NC(=O)c1cc2ccc(O)cc2oc1=O)S(=O)(=O)c1ccc(N)cc1` the same measures were 0.0277 µM, 554 µM and 27%.
Regarding `CC(C)CN(C[C@@H](O)[C@H](Cc1ccccc1)NC(=O)Oc1c2occc2cc2ccc(=O)oc12)S(=O)(=O)c1ccc([N+](=O)[O-])cc1`, the IC50 is 1.53 µM in experiment [2] and above 1000 µM in experiment [3].
For `COc1ccc(S(=O)(=O)N(CC(C)C)C[C@@H](O)[C@H](Cc2ccccc2)NC(=O)Cc2cc(=O)oc3cc(O)ccc23)cc1`, in experiment [6], the inhibition at 0.1 µM was 45.5%. For the same compound, the IC50 was 0.00162 µM in experiment [2] and 459 µM in experiment [5]. Moreover, the inhibition at 10 µM in experiment [1] came to 82.9%.
As to `CC(C)CN(C[C@@H](O)[C@H](Cc1ccccc1)NC(=O)Cc1cc(=O)oc2cc(N(C)C)ccc12)S(=O)(=O)c1ccc([N+](=O)[O-])cc1`, the figures for the IC50 in experiment [2] and in experiment [3] were 0.276 µM and above 1000 µM, respectively. Further, the inhibition at 10 µM in experiment [4] was 14.7%.
`CC(C)CN(C[C@@H](O)[C@H](Cc1ccccc1)NC(=O)c1cc2ccccc2oc1=O)S(=O)(=O)c1ccc(N)cc1`: the IC50 in experiment [2] is 0.156 µM; in experiment [5], 75.3 µM. The inhibition at 10 µM in experiment [4] was 1.34%.
As for `CC(C)CN(C[C@@H](O)[C@H](Cc1ccccc1)NCc1cc(=O)oc2cc(O)ccc12)S(=O)(=O)c1ccc([N+](=O)[O-])cc1`, the IC50 in experiment [2] stood at 0.14 µM. Besides, the inhibition at 10 µM in experiment [1] is 73.2%.
With `CC(C)CN(C[C@@H](O)[C@H](Cc1ccccc1)NC(=O)c1cc2ccccc2oc1=O)S(=O)(=O)c1ccc([N+](=O)[O-])cc1`, the IC50 in experiment [2] is 0.298 µM; in experiment [3], above 1000 µM. Moreover, the inhibition at 10 µM in experiment [4] was found to be 27.1%.
For `COc1ccc2c(CC(=O)N[C@@H](Cc3ccccc3)[C@H](O)CN(CC(C)C)S(=O)(=O)c3ccc([N+](=O)[O-])cc3)cc(=O)oc2c1`, the figures for the IC50 in experiment [2] and in experiment [5] were 0.0558 µM and 373 µM, respectively. The inhibition at 10 µM in experiment [4] worked out at 43.7%.
As to `CC(C)CN(C[C@@H](O)[C@H](Cc1ccccc1)NC(=O)c1cc2ccc(O)cc2oc1=O)S(=O)(=O)c1ccc([N+](=O)[O-])cc1`, the IC50 amounted to 0.0621 µM in experiment [2] and 189 µM in experiment [5]. The results for the inhibition at 10 µM in experiment [4] and in experiment [1] were 91% and 74%, respectively.
With `COc1ccc(S(=O)(=O)N(CC(C)C)C[C@@H](O)[C@H](Cc2ccccc2)NC(=O)c2cc3ccc(O)cc3oc2=O)cc1`, the values for the IC50 in experiment [2] and in experiment [5] were 0.0395 µM and 421 µM, respectively. The inhibition at 10 µM in experiment [4] came out at 12.3%.
Regarding `CC(C)CN(C[C@@H](O)[C@H](Cc1ccccc1)NC(=O)Cc1cc(=O)oc2cc(O)ccc12)S(=O)(=O)c1ccc([N+](=O)[O-])cc1`, the values for the IC50 in experiment [2] and in experiment [5] were 0.0111 µM and 367 µM, respectively. Also, the inhibition at 10 µM in experiment [4] was determined as 3.91%; in experiment [1] it was 73.4%.
On to `COc1ccc(S(=O)(=O)N(CC(C)C)C[C@@H](O)[C@H](Cc2ccccc2)NC(=O)c2ccc3oc(=O)ccc3c2)cc1`, for which the values for the IC50 in experiment [2] and in experiment [5] were 0.00184 µM and 597 µM, respectively. The inhibition at 10 µM in experiment [4] came out at 1.26%; in experiment [1] it was 99.5%.
Consider `CC(C)CN(C[C@@H](O)[C@H](Cc1ccccc1)NC(=O)c1ccc2oc(=O)ccc2c1)S(=O)(=O)c1ccc([N+](=O)[O-])cc1`, for which the IC50 was 0.0026 µM in experiment [2] and above 1000 µM in experiment [3]. For the same compound, the inhibition at 10 µM in experiment [1] was determined as 98.5%.
`CC(C)CN(C[C@@H](O)[C@H](Cc1ccccc1)NC(=O)Cc1cc(=O)oc2cc(N(C)C)ccc12)S(=O)(=O)c1ccc(N)cc1`: the IC50 in experiment [2] was 0.0751 µM; in experiment [5], 572 µM. The inhibition at 10 µM in experiment [4] turned out to be 18.4%.
As to `COc1ccc(S(=O)(=O)N(CC(C)C)C[C@@H](O)[C@H](Cc2ccccc2)NC(=O)Oc2ccc3c(C)cc(=O)oc3c2)cc1`, the IC50 in experiment [2] was 0.16 µM; in experiment [3], above 1000 µM.
Take `COc1ccc2cc(C(=O)N[C@@H](Cc3ccccc3)[C@H](O)CN(CC(C)C)S(=O)(=O)c3ccc(N)cc3)c(=O)oc2c1`: the values for the IC50 in experiment [2] and in experiment [5] were 0.102 µM and 706 µM, respectively. Further, the inhibition at 10 µM in experiment [4] turned out to be 23.2%.
As for `CC(C)CN(C[C@@H](O)[C@H](Cc1ccccc1)NC(=O)c1ccc2oc(=O)ccc2c1)S(=O)(=O)c1ccc(N)cc1`, the IC50 in experiment [2] worked out at 0.0004 µM; in experiment [5], 398 µM. Besides, the inhibition at 10 µM in experiment [4] amounted to 5.61%; in experiment [1], 98.7%.
On to `COc1ccc2c(CC(=O)N[C@@H](Cc3ccccc3)[C@H](O)CN(CC(C)C)S(=O)(=O)c3ccc(N)cc3)cc(=O)oc2c1`, for which the IC50 worked out at 0.0154 µM in experiment [2] and 411 µM in experiment [5]. The inhibition at 10 µM in experiment [4] was 7.72%.
`CC(C)CN(C[C@@H](O)[C@H](Cc1ccccc1)NC(=O)Cc1cc(=O)oc2cc(O)ccc12)S(=O)(=O)c1ccc(N)cc1`: the results for the IC50 in experiment [2] and in experiment [3] were 0.0379 µM and above 1000 µM, respectively. The inhibition at 10 µM in experiment [1] amounted to 17.9%.
Take `COc1ccc(S(=O)(=O)N(CC(C)C)C[C@@H](O)[C@H](Cc2ccccc2)NC(=O)Cc2cc(=O)oc3cc(N(C)C)ccc23)cc1`: the figures for the IC50 in experiment [2] and in experiment [5] were 0.211 µM and 355 µM, respectively. Besides, in experiment [4], the inhibition at 10 µM stood at 43.8%.
Consider `COc1ccc2cc(C(=O)N[C@@H](Cc3ccccc3)[C@H](O)CN(CC(C)C)S(=O)(=O)c3ccc([N+](=O)[O-])cc3)c(=O)oc2c1`, for which the 50% inhibitory concentration (IC50) in experiment [2] is 0.221 µM; in experiment [3], above 1000 µM. Further, the inhibition at 10 µM in experiment [4] is 0.45%.
`COc1ccc(S(=O)(=O)N(CC(C)C)C[C@@H](O)[C@H](Cc2ccccc2)NC(=O)Cc2cc(=O)oc3cc(OC)ccc23)cc1`: the half-inhibitory concentration (IC50) in experiment [2] was determined as 0.0155 µM; in experiment [5], 242 µM. The inhibition at 10 µM in experiment [4] came out at 17.7%.
For the compound `Cc1cc(=O)oc2cc(OC(=O)N[C@@H](Cc3ccccc3)[C@H](O)CN(CC(C)C)S(=O)(=O)c3ccc([N+](=O)[O-])cc3)ccc12`, the IC50 in experiment [2] is 1.02 µM; in experiment [3] it was above 1000 µM.
On to `COc1ccc(S(=O)(=O)N(CC(C)C)C[C@@H](O)[C@H](Cc2ccccc2)NC(=O)c2cc3ccccc3oc2=O)cc1`, for which the results for the IC50 in experiment [2] and in experiment [5] were 0.0728 µM and 474 µM, respectively. Also, the inhibition at 10 µM in experiment [4] was found to be 44.8%.
As to `O=C1Nc2ccc(Cl)cc2[C@@](C#CC2CC2)(C(F)(F)F)O1` [EFAVIRENZ], in experiment [1], the inhibition at 10 µM is 100%.
As to `Cc1ccnc2c1NC(=O)c1cccnc1N2C1CC1` [NEVIRAPINE], the inhibition at 0.1 µM in experiment [6] is 77%.
